Results: ChEMBL document CHEMBL4699638, “A Multipronged Approach Establishes Covalent Modification of β-Tubulin as the Mode of Action of Benzamide Anti-cancer Toxins” (J Med Chem, 2020)
Activity calls are given as the source filed them. No cut-off for these calls is given here.

Key:
[1] = (§1) Anticancer activity against mouse 319N1 cells assessed as reduction in cell viability measured after 72 hrs by celltiter-glo assay; assay type: functional, cell-based; settings: 319N1, 72 h
Outline: (§2)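 Cells seeded in duplicate at 10,000 per well in DMEM with 5% FBS and incubated overnight. Compounds were then added as a 10-point dose response. After 72 h, viability was read by CellTiter-Glo luminescence, with the reagent diluted 1:1 in PBS/1% Triton-X. Values were normalized to DMSO-treated cells and IC50 was derived from curve fitting.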

518T2 [2] = test: Binding affinity to beta-tubulin in mouse 518T2 cells measured after 1.5 hrs using Alexa Fluor 532 dye by copper-mediated click reaction based SDS PAGE analysis; assay type: cell-based
Outline: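 Competition format in 518T2 murine SCLC cells, 1 million per well in DMEM with 5% FBS. Analogs in DMSO (100 nM to 50 μM) were dispensed first and cells plated onto them. Next day alkyne probe 24 (5 μM) was added for 1.5 h at 37 °C, 5% CO2. EC50 was taken from displacement of the 50 kDa band.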

[3] = Anticancer activity against mouse 319N1 clone C cells assessed as reduction in cell viability measured after 72 hrs by celltiter-glo assay; assay type: functional, cell-based; settings: 319N1, 72 h; outline: as §2
319N1 = test: as §1; assay type: functional, cell-based; outline: as §2
[4] = molecular target: Tubulin beta-3 chain (Homo sapiens) (UniProt Q13509); test: Binding affinity to recombinant human C-terminal His-tagged beta3-tubulin expressed in insect cells assessed as reduction in microtubule growth measured up to 30 mins by microscopic analysis; settings: dose microM 1-10, time min <=30
Outline: (§3)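 Human αβ-tubulin (TUBA1B plus TUBB3 with cleavable C-terminal His-tag) was expressed in Tni insect cells. It was purified by Ni-affinity, TEV cleavage and anion exchange, then kept in BRB80 with 50 μM GTP. Growth was measured by DIC time-lapse at 30 °C on GMPCPP seeds in 144 mM PIPES pH 6.9 buffer with 1 mM GTP and 4% DMSO, over about 30 min. Compound was tested at 1, 5 and 10 μM; growth rates were measured per microtubule over two trials.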

[5] = molecular target: Tubulin beta-3 chain (Homo sapiens) (UniProt Q13509); test: Binding affinity to recombinant human C-terminal His-tagged beta3-tubulin expressed in insect cells assessed as reduction in microtubule growth by measuring microtubule growth rate at 1 uM measured up to 30 mins by microscopic analysis (reference value: 0.83 micrometer/min); settings: time min <=30; outline: as §3
[6] = molecular target: Tubulin beta-3 chain (Homo sapiens) (UniProt Q13509); test: Binding affinity to recombinant human C-terminal His-tagged beta3-tubulin expressed in insect cells assessed as reduction in microtubule growth by measuring microtubule growth rate at 10 uM measured up to 30 mins by microscopic analysis (reference value: 0.83 micrometer/min); settings: time min <=30; outline: as §3
Bos taurus = species on record: Bos taurus; test: Binding affinity to bovine brain beta-tubulin assessed as reduction in microtubule growth at 0.5 uM measured up to 30 mins by microscopic analysis; assay type: tissue-based; settings: time min <=30
Outline: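 Microtubule growth from brain tubulin was imaged by time-lapse DIC microscopy at 30 °C on biotinylated GMPCPP seeds bound to neutravidin coverslips. Frames were taken every 50 ms and averaged in batches of 30; recordings ran about 30 min. Growth rates were quantified per microtubule.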

518T2 [7] = test: Binding affinity to beta-tubulin in mouse 518T2 cells at 0.1 to 50 uM measured after 1.5 hrs using Alexa Fluor 532 dye by copper-mediated click reaction based SDS PAGE analysis; assay type: cell-based; settings: dose microM 0.1-50, time 1.5 hrs
Outline: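 Competition assay in 518T2 cells (1 million per well, DMEM with 5% FBS). Test analogs in DMSO were dispensed first at 100 nM to 50 μM and the cells plated onto them. The next day, alkyne probe (5 μM) was added for 1.5 h at 37 °C. Lysis was in 1% SDS HEPES buffer, followed by a click reaction with fluorescent azide, SDS-PAGE, and EC50 from displacement of the p50 band.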

Chain of Tubulin beta-3 chain (Homo sapiens) (Q13509 whole entry): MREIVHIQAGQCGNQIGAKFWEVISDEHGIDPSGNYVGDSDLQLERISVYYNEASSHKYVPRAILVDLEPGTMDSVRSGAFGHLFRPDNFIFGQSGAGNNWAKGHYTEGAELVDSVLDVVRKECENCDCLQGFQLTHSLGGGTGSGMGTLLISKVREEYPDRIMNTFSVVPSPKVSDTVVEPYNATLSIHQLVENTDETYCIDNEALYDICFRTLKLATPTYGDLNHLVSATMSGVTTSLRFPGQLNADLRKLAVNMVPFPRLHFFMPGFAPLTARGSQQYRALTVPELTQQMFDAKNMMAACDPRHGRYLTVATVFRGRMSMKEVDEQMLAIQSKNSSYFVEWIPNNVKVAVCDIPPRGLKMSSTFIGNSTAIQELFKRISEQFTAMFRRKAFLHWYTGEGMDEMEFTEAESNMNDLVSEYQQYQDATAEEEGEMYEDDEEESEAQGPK

COC(=O)c1c(C)oc2ccc(NS(=O)(=O)c3ccc(Cl)c([N+](=O)[O-])c3)cc12
IC50 [1]: 2.8 µM | inhibition (518T2 [2]): Dose-dependent effect | IC50 [3]: 7.57 µM

Cc1ccc(N2CCN(C(=O)c3ccc(Cl)c([N+](=O)[O-])c3)CC2)c(C)c1
IC50 [1]: 6.99 µM

O=C(c1cccc([N+](=O)[O-])c1)N1CCN(c2ccccc2)CC1
Activity (319N1): inactive

Cc1ccc(Cl)cc1N1CCN(C(=O)c2ccc([N+](=O)[O-])c(Cl)c2)CC1
IC50 [1]: 4.68 µM

COc1cc(OC)cc(N2CCN(C(=O)c3ccc(C=O)c([N+](=O)[O-])c3)CC2)c1
IC50 [1]: 0.127 µM | Activity [4]: Dose-dependent effect | Activity [5]: 0.67 um/min | Activity [6]: 0.31 um/min | Activity (Bos taurus): Active

Cc1ccc(Cl)cc1N1CCN(C(=O)c2ccc(F)c([N+](=O)[O-])c2)CC1
beta-tubulin binding (probe competition, active/inactive) (518T2 [7]): Active

Cc1ccc(Cl)cc1N1CCN(C(=O)c2ccc(I)c([N+](=O)[O-])c2)CC1
beta-tubulin binding (probe competition, active/inactive) (518T2 [7]): Active

Cc1ccc(Cl)cc1N1CCN(C(=O)c2ccc(Cl)cc2[N+](=O)[O-])CC1
IC50 [1]: 17 µM

O=C(c1ccc(Cl)c([N+](=O)[O-])c1)N1CCN(c2cccc(Br)c2)CC1
IC50 [1]: 0.866 µM | beta-tubulin binding (probe competition, active/inactive) (518T2 [7]): Active

O=C(c1ccc(Cl)c([N+](=O)[O-])c1)N1CCN(c2cc(Cl)ccc2Cl)CC1
IC50 [1]: 0.458 µM

O=C(c1ccc(Cl)cc1)N1CCN(c2ccccc2)CC1
Activity (319N1): inactive

Cc1ccc(Cl)cc1N1CCN(C(=O)c2ccc(Cl)c([N+](=O)[O-])c2)CC1
beta-tubulin binding (probe competition, active/inactive) (518T2 [7]): Active | IC50 [3]: 1.48 µM

N#Cc1cccc(N2CCN(C(=O)c3ccc(Cl)c([N+](=O)[O-])c3)CC2)c1
IC50 [1]: 0.593 µM

Cc1ccc(C)c(N2CCN(C(=O)c3ccc(Cl)c([N+](=O)[O-])c3)CC2)c1
IC50 [1]: 1.04 µM

CC[C@]1(O)C[C@H]2CN(CCc3c([nH]c4ccccc34)[C@@](C(=O)OC)(c3cc4c(cc3OC)N(C=O)[C@H]3[C@@](O)(C(=O)OC)[C@H](OC(C)=O)[C@]5(CC)C=CCN6CC[C@]43[C@@H]65)C2)C1
beta-tubulin binding (probe competition, active/inactive) (518T2 [7]): inactive

O=C(c1ccc(Cl)c([N+](=O)[O-])c1)N1CCN(c2ccc(F)cc2F)CC1
IC50 [1]: 24.7 µM
